# High-throughput results: PubChem BioAssay, The Scripps Research Institute Molecular Screening Center
# The list is not random: actives were taken first. Their share in the collection is about 2%.
# M5 PAM = human M5 muscarinic receptor positive allosteric modulators, primary screen, CHO-K1 cells, Fluo-8 calcium fluorescence | AID 624038, 2012 | CHO-K1 hM5, ACh EC20 PAM; 0% = ACh EC20, 100% = ACh EC100 | 360,000 tested, 0.3% active | activation, % at 3 µM;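 active means activation above the run cutoff, the mean activation of all test compounds plus 3 SD, cut at about 18% in these data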
#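 Assay system: CHO-K1 hM5 cells. Also added: acetylcholine at EC20 concentration, added after compound. Dosing: 3 µM, single dose. Times: compound preincubation 140 s before EC20 acetylcholine addition. Signal: Fluo-8 calcium fluorescence. Measure: % activation relative to EC20 and EC100 ACh responses. Repeats: singlicate, one well per test compound.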
# M1 antag = human M1 muscarinic receptor antagonists, primary screen, CHO-K1 cells, Fluo-8 calcium fluorescence, 1536-well | CHO-K1 hM1, ACh EC80 antagonist | inhibition, % at 3 µM | Muscarinic acetylcholine receptor M1 (Homo sapiens), P11229 | 360,000 tested, 1.3% active;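 active means percent inhibition above its own plate's cutoff, namely the mean of that plate's compound wells plus 3 SD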;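 further: peak over basal fluorescence ratio during 140 s after agonist addition; 0% = ACh EC80 plus DMSO and 100% = DMSO alone without agonist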
# M1 ag = human M1 muscarinic receptor agonists, primary screen, Fluo-8 calcium fluorescence, CHO-K1 cells, HTS; Muscarinic acetylcholine receptor M1 (Homo sapiens), P11229; CHO-K1 hM1, agonist mode; 0% DMSO, 100% acetylcholine EC100; activation, % at 3 µM; 360,000 tested, 0.33% active; AID 588814, 2011;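 active means activation above the run's mean compound activation plus 3 SD, cut at about 16% in these data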;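 further: peak over basal fluorescence ratio within a 140 s kinetic read after compound addition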
# M1 PAM = human M1 muscarinic receptor positive allosteric modulators, primary screen, CHO-K1 cells, Fluo-8 calcium fluorescence, 1536-well; CHO-K1 hM1, ACh EC20; 0% = ACh EC20, 100% = maximal ACh; activation, % at 3 µM; 360,000 tested, 0.088% active; AID 588819, 2011; in the data active means activation above about 19%, passing the limit was not always enough
# CHRM5 agonist = human M5 muscarinic receptor agonists, primary screen, CHO-K1 cells, Fluo-8 calcium fluorescence | 360,000 tested, 0.19% active | CHO-K1 hM5 cells; 0% DMSO wells, 100% maximal acetylcholine response | AID 624037, 2012 | activation, % at 3 µM;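 active means activation above the run's mean over test compounds plus 3 SD, cut at about 23% in these data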;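 further: signal is peak over basal fluorescence ratio across the kinetic read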
# CHRM5 antagonist = human M5 muscarinic receptor antagonists, primary screen, CHO cells, Fluo-8 calcium fluorescence. Muscarinic acetylcholine receptor M5 (Homo sapiens), P08912. CHO-hM5 cells, ACh EC80. inhibition, % at 3 µM. 360,000 tested, 0.59% active. AID 624040, 2012;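 active means inhibition above a per-plate cutoff, the mean of that plate's test compounds plus 3 SD, cut at about 27% in these data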;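 further: 0% = acetylcholine EC80 with DMSO and 100% = DMSO without agonist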
# Active calls of the source: *; . = no result shown.
SMILES,M5 PAM,M1 antag,M1 ag,M1 PAM,CHRM5 agonist,CHRM5 antagonist
CN1/C(=C\C=C2/SC(=S)NC2=O)C(C)(C)c2ccccc21,-28,62*,57*,-22,51*,58*
Cc1cccc(C(=O)Nc2ccccc2C(=O)OCC(=O)Nc2ccc(C#N)cc2)c1,-16,8,-3,-6,0,28*
COc1cc(-c2noc(C)c2-c2ccc3[nH]ccc3c2)cc(OC)c1OC,-23,7,-2,3,-3,18
C=CCNC(=O)c1c(O)c2cccc3c2n(c1=O)CCC3,43*,-14,-3,11,6,25
COc1ccc2c(c1)Cc1c-2cc(Br)c(N)c1Br,0,0,-3,2,1,-5
Cc1ccc(-c2nc(CSCC(=O)NCCCN3CCOCC3)c(C)o2)cc1,0,-2,-6,7,-7,2
CN(C)CCN1CCN(C2CN(Cc3cn(Cc4ccccc4)nn3)S(=O)(=O)C2)CC1 (centres undefined),2,.,.,.,3,9
CC(=O)C1CCC2C3CC=C4CC(SC(=N)N)CCC4(C)C3CCC12C (centres undefined),-38,26,8,-7,18,14
CN(C)C(C)(C)C#CCCCCC#CC(C)(C)N(C)C,0,-19,-9,10,-1,7
COc1ccc2c(c1OC)C(=O)N1c3ccccc3C(=O)N(c3ccccc3)C21 (centres undefined),-18,32*,1,-5,4,18
N/C(=N\OC(=O)c1ccc2ccccc2c1)c1ccccn1,-7,-6,-2,2,2,0
OC(CCCN1CCCCC1)(c1ccccc1)c1ccc(C(F)(F)F)cc1 (centres undefined),-31,82*,-3,-30,-12,13
CC(C)(C)c1ccc(S(=O)(=O)Nc2ccc(Cc3ccncc3)cc2)cc1,-16,62*,-2,-22,3,16
Cc1ccc(C(=O)N/C(=C/c2cn(-c3ccccc3)nc2-c2ccccc2)C(=O)O)cc1,20*,-18,-3,16,7,3
COc1cccc(-c2nc3nc(C)cc(C)n3c2NCc2ccccc2)c1,5,.,.,.,-2,4
CCOc1ccc(CCN2C(=O)C(=O)N([C@@H](Cc3ccccc3)CN3CCC[C@H]3CN3C(=O)C(=O)NC[C@@H]3CC(C)C)C[C@@H]2Cc2ccc(O)cc2)cc1,-1,.,.,.,0,-7
CCCCC1Cc2[nH]c(=S)[nH]c(=O)c2C(c2cccc3ccccc23)O1 (centres undefined),-7,.,.,.,1,4
CCn1c(C)c(C(C)=O)c(N2CCCCC2)nc1=S,-3,-5,-5,3,-10,-15
C/C(=N\NC(=S)NC(C)C)c1ccc(Cl)s1,-18,81*,-10,-24,-6,8
CC(C)NC(=O)N[C@H]1C=C[C@H](CC(=O)NCc2ccc(Oc3ccccc3)cc2)O[C@@H]1CO,5,.,.,.,-1,-11
CCc1nnc(SCc2ccc(C(=O)OC)o2)n1N,19*,-5,-2,10,2,-10
O=C(O)C1c2ccccc2C(=O)N(Cc2ccc(F)cc2)C1c1ccncc1 (centres undefined),27*,-29,-1,21,6,-22
CCOc1ccc(CNC(=O)C2CCN(S(=O)(=O)N3CCC(C)CC3)CC2)cc1OC,-1,-6,-2,5,-1,-1
CCCCc1nc2cc(C(=O)NCc3nccn3CC)ccc2o1,-15,87*,-6,-24,-10,5
COc1ccc(C(CNC(=O)C(C)Oc2ccc(Br)cc2)N2CCOCC2)cc1 (centres undefined),1,-4,-6,8,-4,3
Cc1ccc([C@H]2C[C@H](O)[C@@H](n3cc(C4CC4)nn3)CN2Cc2cccs2)cc1,6,-15,9,19,7,-13
